Experimental data from ChEMBL document CHEMBL1121813, “Dihydrochalcone sweeteners. A study of the atypical temporal phenomena” (1981).

Experiments:
Format in all cases: functional
Homo sapiens [1] = species: Homo sapiens; assay: Sour character at a concentration of 252 ppm (mean value)
In short: (§1)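 Trained human sensory panel (Swartz method) tasted dilute aqueous solutions of the compounds, which had to be ≥95 weight percent pure and free of mutagenicity and toxicity. Taste character is reported as the mean value with 2S_m limits. Data deviating excessively at the 95% confidence level were rejected by the t-value method.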

Homo sapiens [2] = species: Homo sapiens; assay: Number of taste judgments per compound
Homo sapiens [3] = species: Homo sapiens; assay: Sweet character at a concentration of 252 ppm (mean value); in short: as §1
Homo sapiens [4] = species: Homo sapiens; assay: Percentage of judgments reporting an aftertaste at a concentration of 252 ppm and character thereof; Bitter
In short: (§2)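 Trained judges tasted aqueous solutions of the compounds, which had to be ≥95 weight percent pure and to have passed mutagenicity and single oral dose toxicity screening. The value is the percentage of panel judgments reporting an aftertaste. Where given, its character is recorded as sweet, bitter or bitter-sweet.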

Homo sapiens [5] = species: Homo sapiens; assay: Intensity calculated on a weight basis relative to an 85500 ppm sucrose solution at a concentration of 252 ppm (mean value)
In short: (§3)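 Trained human panel tasted aqueous solutions of purity-checked (≥95 weight percent) compounds cleared for mutagenicity and mouse oral toxicity. Weight-basis intensity I_w = perceived intensity × (85500 ppm sucrose / compound concentration in ppm). The mean is reported with 2S_m limits; data deviating excessively at 95% confidence were rejected by the t-value method.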

Homo sapiens [6] = species: Homo sapiens; assay: Sweet / Bitter character at a concentration of 252 ppm (mean value)
Homo sapiens [7] = species: Homo sapiens; assay: Intensity calculated on a molar basis relative to a 0.25 M sucrose solution at a concentration of 252 ppm (mean value)
In short: (§4)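 Trained human judges tasted aqueous solutions of the test compound; compounds were first required to be ≥95 weight percent pure and free of mutagenicity (five Salmonella typhimurium strains, ± microsomal activation) and of single oral dose mouse toxicity. Molar intensity I_m = perceived intensity × (0.25 M sucrose / compound molar concentration). The mean is reported with 2S_m limits; outliers were rejected at 95% confidence by t-value.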

Homo sapiens [8] = species: Homo sapiens; assay: Bitter character at a concentration of 252 ppm (mean value)
In short: (§5)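 Trained human panel tasted aqueous solutions. Each judge reported whether there was an aftertaste and its character (sweet, bitter or bitter-sweet). The value is the percentage of judgments reporting a bitter aftertaste.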

Homo sapiens [9] = species: Homo sapiens; assay: Other taste character at a concentration of 252 ppm (mean value); in short: as §1
Homo sapiens [10] = species: Homo sapiens; assay: Experimentally determined perceived intensity of compound at a concentration of 252 ppm (mean value)
In short: (§6)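 Trained human sensory panel of judges tasted aqueous solutions of the compound. Samples had to be ≥95 weight % pure (HPLC, proton titration, Karl Fischer), non-mutagenic in five Salmonella typhimurium strains with and without microsomal activation, and non-toxic in a single-oral-dose mouse test. Perceived intensity (Ip) was read from time–intensity curves at 4- or 6-s intervals and averaged. Outliers at the 95% level were rejected by t-value. Values reported as mean (2Sm).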

Homo sapiens [11] = species: Homo sapiens; assay: Salty character at a concentration of 252 ppm (mean value); in short: as §1
Homo sapiens [12] = species: Homo sapiens; assay: Experimentally determined perceived intensity of compound at a concentration of 251 ppm (mean value); in short: as §6
Homo sapiens [13] = species: Homo sapiens; assay: Sweet / Bitter character at a concentration of 251 ppm (mean value); […]
Homo sapiens [14] = species: Homo sapiens; assay: Intensity calculated on a weight basis relative to an 85500 ppm sucrose solution at a concentration of 251 ppm (mean value); in short: as §3
Homo sapiens [15] = species: Homo sapiens; assay: Sweet character at a concentration of 251 ppm (mean value); in short: as §1
Homo sapiens [16] = species: Homo sapiens; assay: Percentage of judgments reporting an aftertaste at a concentration of 251 ppm and character thereof
In short: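 Trained human sensory panel; compounds tasted in aqueous solution. Before panel work, compounds had to be ≥95 weight percent pure (HPLC, proton titration, Karl Fischer) and free of mutagenicity (five Salmonella typhimurium strains, ± microsomal activation) and single oral dose mouse toxicity. Value is the percentage of judgments reporting an aftertaste, with its character recorded as sweet, bitter or bitter-sweet.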

Homo sapiens [17] = species: Homo sapiens; assay: Intensity calculated on a molar basis relative to a 0.25 M sucrose solution at a concentration of 251 ppm (mean value); in short: as §4
Homo sapiens [18] = species: Homo sapiens; assay: Other taste character at a concentration of 251 ppm (mean value); in short: as §1
Homo sapiens [19] = species: Homo sapiens; assay: Salty character at a concentration of 251 ppm (mean value); in short: as §1
Homo sapiens [20] = species: Homo sapiens; assay: Bitter character at a concentration of 251 ppm (mean value); in short: as §5
Homo sapiens [21] = species: Homo sapiens; assay: Sour character at a concentration of 251 ppm (mean value); in short: as §1
Homo sapiens [22] = species: Homo sapiens; assay: Intensity calculated on a molar basis relative to a 0.25 M sucrose solution at a concentration of 250 ppm (mean value); in short: as §4
Homo sapiens [23] = species: Homo sapiens; assay: Other taste character at a concentration of 250 ppm (mean value); in short: as §1
Homo sapiens [24] = species: Homo sapiens; assay: Intensity calculated on a weight basis relative to an 85500 ppm sucrose solution at a concentration of 250 ppm (mean value); in short: as §3
Homo sapiens [25] = species: Homo sapiens; assay: Experimentally determined perceived intensity of compound at a concentration of 250 ppm (mean value); in short: as §6
Homo sapiens [26] = species: Homo sapiens; assay: Sweet / Bitter character at a concentration of 250 ppm (mean value); 92/8
Homo sapiens [27] = species: Homo sapiens; assay: Percentage of judgments reporting an aftertaste at a concentration of 250 ppm and character thereof; in short: as §2
Homo sapiens [28] = species: Homo sapiens; assay: Sour character at a concentration of 250 ppm (mean value); in short: as §1
Homo sapiens [29] = species: Homo sapiens; assay: Salty character at a concentration of 250 ppm (mean value); in short: as §1
Homo sapiens [30] = species: Homo sapiens; assay: Sweet character at a concentration of 250 ppm (mean value); in short: as §1
Homo sapiens [31] = species: Homo sapiens; assay: Bitter character at a concentration of 250 ppm (mean value); in short: as §5
Homo sapiens [32] = species: Homo sapiens; assay: Bitter character at a concentration of 1013 ppm (mean value); in short: as §5
Homo sapiens [33] = species: Homo sapiens; assay: Sweet / Bitter character at a concentration of 1013 ppm (mean value); 28/72
Homo sapiens [34] = species: Homo sapiens; assay: Intensity calculated on a weight basis relative to an 85500 ppm sucrose solution at a concentration of 1013 ppm (mean value); in short: as §3
Homo sapiens [35] = species: Homo sapiens; assay: Sweet character at a concentration of 1013 ppm (mean value)
Homo sapiens [36] = species: Homo sapiens; assay: Percentage of judgments reporting an aftertaste at a concentration of 1013 ppm and character thereof; in short: as §2
Homo sapiens [37] = species: Homo sapiens; assay: Sour character at a concentration of 1013 ppm (mean value)
Homo sapiens [38] = species: Homo sapiens; assay: Experimentally determined perceived intensity of compound at a concentration of 1013 ppm (mean value); in short: as §6
Homo sapiens [39] = species: Homo sapiens; assay: Intensity calculated on a molar basis relative to a 0.25 M sucrose solution at a concentration of 1013 ppm (mean value); in short: as §4
Homo sapiens [40] = species: Homo sapiens; assay: Salty character at a concentration of 1013 ppm (mean value)
Homo sapiens [41] = species: Homo sapiens; assay: Other taste character at a concentration of 1013 ppm (mean value)
In short: (§7)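 Trained human panel tasted aqueous solutions of each compound. Aftertaste is scored as the percentage of judgments reporting one, with its character coded sweet (s), bitter (b) or bitter-sweet (bs).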

Homo sapiens [42] = species: Homo sapiens; assay: Other taste character at a concentration of 1001 ppm (mean value); in short: as §7
Homo sapiens [43] = species: Homo sapiens; assay: Sour character at a concentration of 1001 ppm (mean value)
Homo sapiens [44] = species: Homo sapiens; assay: Salty character at a concentration of 1001 ppm (mean value)
Homo sapiens [45] = species: Homo sapiens; assay: Intensity calculated on a weight basis relative to an 85500 ppm sucrose solution at a concentration of 1001 ppm (mean value); in short: as §3
Homo sapiens [46] = species: Homo sapiens; assay: Percentage of judgments reporting an aftertaste at a concentration of 1001 ppm and character thereof; Sweet; in short: as §2
Homo sapiens [47] = species: Homo sapiens; assay: Intensity calculated on a molar basis relative to a 0.25 M sucrose solution at a concentration of 1001 ppm (mean value)
In short: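 Panel-derived mean perceived intensity (Ip) converted to a molar basis by Im = Ip × (0.25 M / Y), where Y is the compound's molar concentration. Reference is a 0.25 M sucrose solution. Reported with limits of 2Sm.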

Homo sapiens [48] = species: Homo sapiens; assay: Bitter character at a concentration of 1001 ppm (mean value); in short: as §5
Homo sapiens [49] = species: Homo sapiens; assay: Sweet / Bitter character at a concentration of 1001 ppm (mean value)
Homo sapiens [50] = species: Homo sapiens; assay: Sweet character at a concentration of 1001 ppm (mean value)
Homo sapiens [51] = species: Homo sapiens; assay: Experimentally determined perceived intensity of compound at a concentration of 1001 ppm (mean value); in short: as §6

## O=C(O)CCc1cccc(O)c1
Homo sapiens [1]
  Taste character: 96
Homo sapiens [2]
  Judgments: 8
Homo sapiens [3]
  Taste character: 0
Homo sapiens [4]
  Judgments: 38
Homo sapiens [5]
  IW: 160
Homo sapiens [6]
  Taste character: 0
Homo sapiens [7]
  IM: 80
Homo sapiens [8]
  Taste character: 4
Homo sapiens [9]
  Taste character: 0
Homo sapiens [10]
  IP: 0.46
Homo sapiens [11]
  Taste character: 0

## COc1ccc(CCC(=O)c2c(O)cc(OCCCP(=O)([O-])O)cc2O)cc1O.[K+]
Homo sapiens [12]
  IP: 0.83
Homo sapiens [13]
  Taste character: 92
Homo sapiens [2]
  Judgments: 12
Homo sapiens [14]
  IW: 280
Homo sapiens [15]
  Taste character: 80
Homo sapiens [16]
  Judgments: 100
Homo sapiens [17]
  IM: 380
Homo sapiens [18]
  Taste character: 13
Homo sapiens [19]
  Taste character: 0
Homo sapiens [20]
  Taste character: 7
Homo sapiens [21]
  Taste character: 0

## COc1ccc(CCC(=O)c2c(O)cc(OCCC(O)C(=O)[O-])cc2O)cc1O.[Na+] (stereo not given)
Homo sapiens [22]
  IM: 550
Homo sapiens [23]
  Taste character: 0
Homo sapiens [24]
  IW: 440
Homo sapiens [25]
  IP: 1.28
Homo sapiens [26]
  Taste character: 92
Homo sapiens [2]
  Judgments: 4
Homo sapiens [27]
  Judgments: 100
Homo sapiens [28]
  Taste character: 0
Homo sapiens [29]
  Taste character: 0
Homo sapiens [30]
  Taste character: 92
Homo sapiens [31]
  Taste character: 8

## COc1ccc(/C=C/C(=O)c2ccc(OCCCS(=O)(=O)[O-])cc2O)cc1O.[K+]
Homo sapiens [32]
  Taste character: 59
Homo sapiens [33]
  Taste character: 28
Homo sapiens [34]
  IW: 38
Homo sapiens [35]
  Taste character: 23
Homo sapiens [36]
  Judgments: 100
Homo sapiens [37]
  Taste character: 0
Homo sapiens [2]
  Judgments: 12
Homo sapiens [38]
  IP: 0.45
Homo sapiens [39]
  IM: 50
Homo sapiens [40]
  Taste character: 0
Homo sapiens [41]
  Taste character: 18

## COc1ccc(CCc2noc3cc(OCC(=O)[O-])cc(O)c23)cc1O.[Na+]
Homo sapiens [42]
  Taste character: 12
Homo sapiens [43]
  Taste character: 0
Homo sapiens [44]
  Taste character: 0
Homo sapiens [2]
  Judgments: 12
Homo sapiens [45]
  IW: 32
Homo sapiens [46]
  Judgments: 100
Homo sapiens [47]
  IM: 36
Homo sapiens [48]
  Taste character: 22
Homo sapiens [49]
  Taste character: 75
Homo sapiens [50]
  Taste character: 66
Homo sapiens [51]
  IP: 0.38
